# In ChEMBL document CHEMBL1138493, “Synthesis and modeling of new benzofuranone histone deacetylase inhibitors that stimulate tumor suppressor gene expression” (J Med Chem, 2009):
# Calls of active or inactive are those of the source. The calls are words filed in the database; no cut-off is given here.
# What was measured:
# NCI-H661 [1] = assay: Antiproliferative activity against human NCI-H661 cells after 48 hrs by XTT assay; format: functional, cell-based; settings: NCI-H661, 48 h
# NCI-H661 [2] = assay: Increase in E-cadherin mRNA expression in human NCI-H661 cells at 300 nM by qRT-PCR relative to control; format: functional
# NCI-H661 [3] = assay: Increase in semaphoring 3F mRNA expression in human NCI-H661 cells at 300 nM by qRT-PCR relative to control; format: functional
# [4] = target: Histone deacetylase (Homo sapiens) (UniProt Q13547+O15379+Q9UBN7+Q92769+Q9UQL6+Q8WUI4+Q9BY41+Q96DB2+P56524+Q9UKV0+Q969S8); assay: Inhibition of HDAC in human NCI-H661 cells assessed as induction of histone H4 acetylation at 3 uM after 6 hrs by Western blot analysis; format: cell-based
# Outline: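 NCI-H661 cells exposed to compound for 6 h, then lysed and probed by Western blot for acetylated histone H4, with tubulin acetylation blotted alongside. Blots shown are representative of three independent experiments.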
IC50 (NCI-H661 [1]),Activity [4],SMILES,fold change (FC) (NCI-H661 [2]),fold change (FC) (NCI-H661 [3])
100 nM,,CC(/C=C/C(=O)NO)=C\[C@@H](C)C(=O)c1ccc(N(C)C)cc1 [TRICHOSTATIN],50,4
,Active,CC(/C=C/C(=O)NO)=C\C1(C)Oc2ccccc2C1=O (centres undefined),,
